According to ChEMBL document CHEMBL4689842, “EUbOPEN Chemogenomics Library wave 1” (2021):
Where “and” joins values, the source holds several entries; their conditions need not be identical. Identical values can stand only once.

Tested on: U2OS
Assay: Multiplex assay against U2OS
Type: toxicity, cell-based
Settings: human
Summary of the method: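 With compound added, live cells were imaged on a CQ1 microscope at 37°C and 5% CO2; staining with Hoechst33342, BioTracker Green Microtubule Cytoskeleton Dye, MitoTracker Red and Annexin V Alexa Fluor 680 had been done at seeding. The CellPathfinder machine-learning gating scheme split cells into Hoechst high-intensity objects or normal cells, normal cells into healthy, pyknosed or fragmented nuclei, and pyknosed cells into mitotic or apoptotic. The tubulin, mitochondrial-mass and membrane-permeability phenotypes are per cents of healthy-nucleus cells.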

[1] = 12 h, 1 µM, compound concentration 1 uM, replicate 1
[2] = 12 h, 1 µM, compound concentration 1 uM, replicate 2
[3] = 12 h, 10 µM, compound concentration 10 uM, replicate 1
[4] = 12 h, 10 µM, compound concentration 10 uM, replicate 2
[5] = 24 h, 1 µM, compound concentration 1 uM, replicate 1
[6] = 24 h, 1 µM, compound concentration 1 uM, replicate 2
[7] = 24 h, 10 µM, compound concentration 10 uM, replicate 1
[8] = 24 h, 10 µM, compound concentration 10 uM, replicate 2
[9] = 48 h, 1 µM, compound concentration 1 uM, replicate 1
[10] = 48 h, 1 µM, compound concentration 1 uM, replicate 2
[11] = 48 h, 10 µM, compound concentration 10 uM, replicate 1
[12] = 48 h, 10 µM, compound concentration 10 uM, replicate 2

## CS(=O)(=O)N1CCCC(NC(=O)[C@H](CCC2CCCCC2)NC(=O)c2ccc(CNC(=O)c3cnc4ccccn34)cc2)C1 (some centres undefined) [SR-302]
[1]
  Population Apoptotic (%): 41% [middle of 4 runs]
  Population Fragmented Nuclei (%): 2% and 6% and 10% and 5%
  Population Healthy Nuclei (%): 92% and 78% and 82%
  Population Membrane Permeable-Phenotype (%): 12% and 6% and 4%
  Population Mitotic Cells (%): 80% and 39% and 58%
  Population Normal (%): 95% and 97% and 96% and 92%
  Population Pyknosed Nuclei (%): 5% and 10% and 11%
  Population Tubulin-Different-Phenotype (%): 18% and 32% and 29%
  Total Cell Count: 258 [middle of 4 runs]
[2]
  Population Fragmented Nuclei (%): 8% and 12%
  Population Healthy Nuclei (%): 90% and 83% and 81% and 76%
  Population Hoechst High Intensity Objects (%): 10% and 6% and 16%
  Population Membrane Permeable-Phenotype (%): 7% [middle of 4 runs]
  Population Mitotic Cells (%): 100% and 60% and 66%
  Population Normal (%): 89% and 93% and 83%
  Population Pyknosed Nuclei (%): 8% [middle of 4 runs]
  Population Tubulin-Different-Phenotype (%): 15% and 17% and 14%
  Total Cell Count: 84 [middle of 4 runs]
[3]
  Population Apoptotic (%): 56% [middle of 4 runs]
  Population Fragmented Nuclei (%): 11% and 10% and 2%
  Population Healthy Nuclei (%): 70% and 74% and 75% and 94%
  Population Hoechst High Intensity Objects (%): 11% and 5%
  Population Membrane Permeable-Phenotype (%): 13% and 12%
  Population Mitotic Cells (%): 65% [middle of 4 runs]
  Population Normal (%): 88% and 94%
  Total Cell Count: 185 [middle of 4 runs]
[4]
  Population Fragmented Nuclei (%): 12% and 9% and 6%
  Population Healthy Nuclei (%): 80% and 83% and 86%
  Population Hoechst High Intensity Objects (%): 7% and 6% and 3%
  Population Membrane Permeable-Phenotype (%): 20% [middle of 4 runs]
  Population Normal (%): 92% and 93% and 96%
  Population Pyknosed Nuclei (%): 7% and 9% and 4%
  Total Cell Count: 92 [middle of 4 runs]
[5]
  Population Apoptotic (%): 18% and 31% and 46%
  Population Fragmented Nuclei (%): 3% and 6% and 5% and 8%
  Population Healthy Nuclei (%): 90% and 85% and 87% and 81%
  Population Hoechst High Intensity Objects (%): 1% and 2% and 3%
  Population Membrane Permeable-Phenotype (%): 7% and 6% and 2% and 1%
  Population Mitotic Cells (%): 81% and 68% and 53%
  Population Normal (%): 98% and 97% and 96%
  Population Pyknosed Nuclei (%): 6% and 7% and 10%
  Total Cell Count: 310 [middle of 4 runs]
[6]
  Population Fragmented Nuclei (%): 7%
  Population Healthy Nuclei (%): 91% and 84% and 88% and 93%
  Population Membrane Permeable-Phenotype (%): 9% and 8% and 5%
  Population Mitotic Cells (%): 66% and 50% and 85%
  Population Normal (%): 89% and 85% and 95%
  Population Pyknosed Nuclei (%): 1% and 8% and 2%
  Population Tubulin-Different-Phenotype (%): 24% [middle of 4 runs]
  Total Cell Count: 97 [middle of 4 runs]
[7]
  Population Apoptotic (%): 62% [middle of 4 runs]
  Population Fragmented Nuclei (%): 10% and 11% and 5%
  Population Healthy Nuclei (%): 72% and 71% and 90%
  Population Hoechst High Intensity Objects (%): 8% and 6% and 1%
  Population Membrane Permeable-Phenotype (%): 11% and 13%
  Population Mitotic Cells (%): 51% [middle of 4 runs]
  Population Normal (%): 91% and 93% and 98%
  Total Cell Count: 265 [middle of 4 runs]
[8]
  Population Apoptotic (%): 54% [middle of 4 runs]
  Population Fragmented Nuclei (%): 7% and 1% and 9%
  Population Healthy Nuclei (%): 77% and 82% and 89%
  Population Hoechst High Intensity Objects (%): 11% and 4% and 5%
  Population Membrane Permeable-Phenotype (%): 20% and 16% and 12%
  Population Mitotic Cells (%): 60% [middle of 4 runs]
  Population Normal (%): 88% and 95% and 94%
  Population Pyknosed Nuclei (%): 15% and 13%
  Total Cell Count: 91 [middle of 4 runs]
[9]
  Population Apoptotic (%): 40% and 44% and 37%
  Population Fragmented Nuclei (%): 4% and 1% and 2%
  Population Healthy Nuclei (%): 92% and 90%
  Population Hoechst High Intensity Objects (%): 1% and 0%
  Population Membrane Permeable-Phenotype (%): 2%
  Population Mitochondria Different-Phenotype (%): 15% and 9% and 7%
  Population Mitotic Cells (%): 60% and 56% and 62%
  Population Normal (%): 98% and 99%
  Population Pyknosed Nuclei (%): 6% and 5%
  Population Tubulin-Different-Phenotype (%): 40% and 18% and 46%
  Total Cell Count: 466 and 472
[10]
  Population Fragmented Nuclei (%): 6% and 3%
  Population Healthy Nuclei (%): 84% and 88% and 91%
  Population Hoechst High Intensity Objects (%): 9% and 2%
  Population Membrane Permeable-Phenotype (%): 7% and 4% and 1%
  Population Mitochondria Different-Phenotype (%): 11% and 5%
  Population Mitotic Cells (%): 44% and 91% and 66%
  Population Normal (%): 90% and 97%
  Population Pyknosed Nuclei (%): 9% and 8%
  Population Tubulin-Different-Phenotype (%): 30% and 26% and 12%
  Total Cell Count: 93 and 189 and 109
[11]
  Population Apoptotic (%): 70% and 57%
  Population Fragmented Nuclei (%): 10%
  Population Healthy Nuclei (%): 74% and 73% and 72%
  Population Hoechst High Intensity Objects (%): 8%
  Population Membrane Permeable-Phenotype (%): 7% and 4%
  Population Mitochondria Different-Phenotype (%): 39% and 36% and 30%
  Population Mitotic Cells (%): 29% and 42%
  Population Normal (%): 91%
  Population Pyknosed Nuclei (%): 16% and 17%
  Population Tubulin-Different-Phenotype (%): 40% and 38% and 30%
  Total Cell Count: 243 and 658 and 261
[12]
  Population Apoptotic (%): 76% and 46% and 90%
  Population Fragmented Nuclei (%): 9% and 6% and 8%
  Population Healthy Nuclei (%): 75% and 79% and 80%
  Population Hoechst High Intensity Objects (%): 7% and 5% and 1%
  Population Membrane Permeable-Phenotype (%): 20% and 16%
  Population Mitochondria Different-Phenotype (%): 59% and 41% and 44%
  Population Normal (%): 92% and 94% and 98%
  Population Pyknosed Nuclei (%): 15% and 13% and 10%
  Population Tubulin-Different-Phenotype (%): 48% and 33% and 39%
  Total Cell Count: 146 and 92 and 114
